Measurements gathered from unrelated publications.
Protocols differ between the studies behind these lines. Values after ≈ are worked out from the molar mass of the structure shown.

Structure (SMILES)	organism	test	test system	setting	endpoint	value
CCc1cc(Nc2cc(=O)n(CCCCO)c(=O)[nH]2)ccc1C	Lacticaseibacillus casei	microbial growth, agar dilution		48 h	MIC	32 µg/mL (≈ 101 µM)
CCc1nc(N)nc(N)c1-c1ccc(Cl)cc1	Toxoplasma gondii	parasite growth	human Fibroblast	intracellular	IC50	16.1 µM
N#Cc1cc(-c2nc3ccccc3s2)c(=O)n(NS(=O)(=O)c2ccccc2)c1N	Human mastadenovirus B	plaque formation	HEp-2		IC50	110 µg/mL
Cc1nc2sccn2c1C(=O)N1CCN(CCn2cc(-c3ccc(C(C)(C)C)cc3)nn2)CC1	Mycolicibacterium smegmatis	microbial growth		72 h	IC50	> 128 µM
CC(C)(C)C1=CC(=NNC(=O)C2CCCCC2)C=C(C(C)(C)C)C1=O	Toxoplasma gondii	parasite growth, fluorescence		5 days, intracellular	IC50	> 100 µM
COc1cc2[nH]c3cc(Oc4ccc(OC(F)(F)F)cc4)ccc3c(=O)c2cc1F	Toxoplasma gondii	parasite growth		72 h, intracellular	EC50	0.00063 µM
N=C(NCCCCCCNC(=N)NC(=N)Nc1ccc(Cl)cc1)NC(=N)Nc1ccc(Cl)cc1	Acanthamoeba castellanii	parasite growth, resazurin		96 h	IC50	5.97 µM
Cc1ccc(C(=O)ON=C2C=C(C(C)(C)C)C(=O)C(C(C)(C)C)=C2)cc1	Toxoplasma gondii	parasite growth, fluorescence		5 days, intracellular	IC50	13 µM
O=c1[nH]c(NCc2ccc(Cl)c(Cl)c2)nc2ncn(CCCCCN3CCOCC3)c12	Lacticaseibacillus casei	microbial growth, agar dilution		48 h	MIC	16 µg/mL (≈ 34.4 µM)
O=C1C(O)=C([C@H]2CC[C@H](c3ccc(Cl)cc3)CC2)C(=O)c2ccccc21	Toxoplasma gondii	parasite growth		72 h, intracellular	EC50	0.0106 µM
C[C@@H](c1ncncc1F)[C@](O)(Cn1cncn1)c1ccc(F)cc1F	Acanthamoeba castellanii	parasite growth, resazurin		7 days	IC50	21.6 µM
OC[C@H]1O[C@@H](n2ccc3c(O)ncnc32)[C@H](O)[C@@H]1O	Toxoplasma gondii	parasite growth	human Fibroblast	intracellular	IC50	36.1 µM
